Measurements taken from ChEMBL document CHEMBL1141576, “Design of new potent and selective secretory phospholipase A2 inhibitors. Part 5: synthesis and biological activity of 1-alkyl-4-[4,5-dihydro-1,2,4-[4H]-oxadiazol-5-one-3-ylmethylbenz-4'-yl(oyl)] piperazines” (Bioorg Med Chem, 2008).

What was measured:
[1] = molecular target: Phospholipase A2, major isoenzyme (Sus scrofa, UniProt P00592); experiment: Inhibition of pig pancreatic PLA2 by fluorometric assay
In short: (§1)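 Fluorimetric PLA2 assay after Radvanyi et al. Enzymes were secretory human recombinant group II PLA2 and secretory porcine pancreatic group I PLA2. Concentration of the fluorescent substrate determined by UV spectrometry in a quartz cell. Values reported as IC50.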

[2] = molecular target: T1, Phospholipase A2, membrane associated (Homo sapiens, UniProt P14555); experiment: Inhibition of human recombinant PLA2 by fluorometric assay; in short: as §1
T1 sequence (P14555 whole entry): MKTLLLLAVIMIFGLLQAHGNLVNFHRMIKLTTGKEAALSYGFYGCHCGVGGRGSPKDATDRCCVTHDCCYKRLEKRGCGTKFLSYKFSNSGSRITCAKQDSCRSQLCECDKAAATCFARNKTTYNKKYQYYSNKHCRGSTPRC

[3] = Lipophilicity, log P of the compound; type: physicochemical; details: octanol/water
In short: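 logP of the free base calculated with Rekker's hydrophobic fragmental constants method.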

Mus musculus [4] = experiment: Antiinflammatory activity against croton oil-induced ear edema in mouse at 1 mg/ear; type: functional
In short: (§2)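 Mice, anaesthetized. Test compound applied locally to inner surface of ear (or given per os); 1 h later croton oil applied to the ear to induce edema. 5 h after croton oil, edematous tissue punched out with a gimlet and compared with tissue from a control site to calculate percent inhibition. Results reported as mean of the animals tested, with number of experiments.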

Rattus norvegicus [5] = experiment: Inhibition of carrageenan-induced hind paw edema in rat assessed as decrease in paw volume at 10 mg/kg, po after 5 hrs; type: functional; set-up: scale not given: the % may be the effect or the level left
In short: (§3)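 Rats. Compound given ip or orally 1 h before carrageenan injection into the hind leg; doses 5, 10 and 20 mg/kg. Indomethacin used as positive control. Edema volume measured at 0, 3 and 5 h after carrageenan.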

Rattus norvegicus [6] = experiment: Inhibition of carrageenan-induced hind paw edema in rat assessed as decrease in paw volume at 10 mg/kg; type: functional; set-up: scale not given: the % may be the effect or the level left; in short: as §3
Mus musculus [7] = experiment: Antiinflammatory activity against croton oil-induced ear edema in mouse at 0.5 mg/ear; type: functional; in short: as §2

Sequence of Phospholipase A2, major isoenzyme (P00592 whole entry): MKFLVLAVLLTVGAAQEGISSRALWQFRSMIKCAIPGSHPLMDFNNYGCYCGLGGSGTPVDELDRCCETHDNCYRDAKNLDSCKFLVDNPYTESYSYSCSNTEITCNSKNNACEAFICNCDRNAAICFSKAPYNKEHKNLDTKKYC

Compound	IC50 [1] [µM]	IC50 [2] [µM]	logP ([3]; read-out: LogP)	logP [3]	Activity (Mus musculus [4]) [%]	Activity (Rattus norvegicus [5]) [%]	Activity (Rattus norvegicus [6]) [%]	Activity (Mus musculus [7]) [%]
CCCCCCCCCCCCCCN1CCN(C(=O)c2ccc(Cc3noc(=O)[nH]3)cc2)CC1	> 100	9	5.78		47.83	65		
CCCCCCCCCCCCCCN1CCN(Cc2ccc(-c3nc(=O)o[nH]3)cc2)CC1	> 100	> 100	5.3					
CCCCCCCCCCCCCCCCN1CCN(C(=O)c2ccc(-c3nc(=O)o[nH]3)cc2)CC1	> 100	> 100	6.53					
CCCCCCCCCCCCCCN1CCN(C(=O)c2ccc(-c3nc(=O)o[nH]3)cc2)CC1	> 100	> 100	5.48					
CCCCCCCCCCCCCCN1CCN(Cc2ccc(Cc3noc(=O)[nH]3)cc2)CC1	> 100	> 10	5.59		51.45		79	
CCCCCCCCCCCCCCCCN1CCN(Cc2ccc(Cc3noc(=O)[nH]3)cc2)CC1	> 100	10	6.63					
CCCCCCCCCCCCCCN1CCN(c2ccc(Cc3nc(=O)o[nH]3)cc2)CC1	> 100	4.5	5.95					
CCCCCCCCCCCCCCCCCCCCCCN1CCN(C(=O)c2ccc(Cc3noc(=O)[nH]3)cc2)CC1	> 100	0.1		9.932				
CCCCCCCCCCCCCCCCN1CCN(C(=O)c2ccc(Cc3nc(=O)o[nH]3)cc2)CC1	> 100	4	6.81					
CCCCCCCCCCCCCCCCCCN1CCN(Cc2ccc(Cc3nc(=O)o[nH]3)cc2)CC1	> 100	2.2	7.67					
COc1ccc2c(c1)c(CC(=O)O)c(C)n2C(=O)c1ccc(Cl)cc1 [INDOMETHACIN]						16	73	43.11

The next lines start with results.

IC50 [1] [µM]	IC50 [2] [µM]	logP ([3]; read-out: LogP)	logP [3]	Compound	Activity (Mus musculus [4]) [%]	Activity (Rattus norvegicus [5]) [%]	Activity (Rattus norvegicus [6]) [%]	Activity (Mus musculus [7]) [%]
> 100				CCCCCCCCCCCCCCOc1ccc(Cc2noc(=O)[nH]2)cc1				
> 100	18.7	6.3		CCCCCCCCCCCCCCN1CCN(C(=O)c2ccc(CCc3nc(=O)o[nH]3)cc2)CC1				
> 100	3.5	6.98		CCCCCCCCCCCCCCCCN1CCN(c2ccc(Cc3noc(=O)[nH]3)cc2)CC1				
> 100		8.02		CCCCCCCCCCCCCCCCCCN1CCN(c2ccc(Cc3noc(=O)[nH]3)cc2)CC1				
> 100	1.1	7.56		CCCCCCCCCCCCCCCCCCN1CCN(C(=O)c2ccc(-c3noc(=O)[nH]3)cc2)CC1				
> 100	5.3	6.81		CCCCCCCCCCCCCCN1CCN(C(=O)c2ccc(CCCc3noc(=O)[nH]3)cc2)CC1				
> 100	5.08	7.37		CCCCCCCCCCCCCCCCCCN1CCN(Cc2ccc(-c3noc(=O)[nH]3)cc2)CC1				
> 100	0.8	7.86		CCCCCCCCCCCCCCCCCCN1CCN(C(=O)c2ccc(Cc3noc(=O)[nH]3)cc2)CC1				
> 100	> 100	6.34		CCCCCCCCCCCCCCCCN1CCN(Cc2ccc(-c3noc(=O)[nH]3)cc2)CC1				
> 100	0.1	8.89		CCCCCCCCCCCCCCCCCCCCN1CCN(C(=O)c2ccc(Cc3noc(=O)[nH]3)cc2)CC1				
